Assay results as given in ChEMBL document CHEMBL2150889, “Azetidinyl oxadiazoles as potent mGluR5 positive allosteric modulators” (Bioorg Med Chem Lett, 2012).
pEC50, pIC50: −log10 of the molar value. ≈ marks a conversion by molar mass, not a printed value.

Columns and labels:
[1] = Ratio of drug level in brain to plasma of rat at 10 mg/kg, po after 1 hr; assay type: ADME, organism-based; set-up: dose 10 mg/kg, route oral; settings: brain and plasma, read-out: BPR
How it was run: (§1)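 Rats got a single 10 mg/kg oral dose (n = 2 animals). Brain and plasma were sampled at 1 h. Concentrations were measured by HPLC-tandem MS and averaged values reported. Brain/plasma ratio is brain level (ng/g) divided by plasma level (ng/mL).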

[2] = target: T1, Metabotropic glutamate receptor 5 (Homo sapiens, UniProt P41594); assay: Positive allosteric modulation of human mGluR5 expressed in recombinant HEK293 cells by FLIPR assay; assay type: cell-based; set-up: Activity: concentration or dose not given beside the values
How it was run: (§2)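 HEK293 cells recombinantly expressing human mGluR5 were seeded at 2×10^4 cells/well on poly-D-lysine. They were incubated overnight at 37 °C in glutamate/glutamine-free medium, then loaded for 1 h at 37 °C with calcium 5 dye containing 3 U/ml glutamic pyruvic transaminase and 3 mM sodium pyruvate. Calcium flux was read by FLIPR.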

[3] = target: T1, Metabotropic glutamate receptor 5; assay: Negative allosteric modulation of human mGluR5 expressed in recombinant HEK293 cells by FLIPR assay; assay type: cell-based; how it was run: as §2
[4] = target: T1, Metabotropic glutamate receptor 5; assay: Binding affinity to human mGluR5 expressed in recombinant HEK293 cells by radiolabeled assay; assay type: cell-based
Target sequence in this assay (P41594 21-1212 limits assumed): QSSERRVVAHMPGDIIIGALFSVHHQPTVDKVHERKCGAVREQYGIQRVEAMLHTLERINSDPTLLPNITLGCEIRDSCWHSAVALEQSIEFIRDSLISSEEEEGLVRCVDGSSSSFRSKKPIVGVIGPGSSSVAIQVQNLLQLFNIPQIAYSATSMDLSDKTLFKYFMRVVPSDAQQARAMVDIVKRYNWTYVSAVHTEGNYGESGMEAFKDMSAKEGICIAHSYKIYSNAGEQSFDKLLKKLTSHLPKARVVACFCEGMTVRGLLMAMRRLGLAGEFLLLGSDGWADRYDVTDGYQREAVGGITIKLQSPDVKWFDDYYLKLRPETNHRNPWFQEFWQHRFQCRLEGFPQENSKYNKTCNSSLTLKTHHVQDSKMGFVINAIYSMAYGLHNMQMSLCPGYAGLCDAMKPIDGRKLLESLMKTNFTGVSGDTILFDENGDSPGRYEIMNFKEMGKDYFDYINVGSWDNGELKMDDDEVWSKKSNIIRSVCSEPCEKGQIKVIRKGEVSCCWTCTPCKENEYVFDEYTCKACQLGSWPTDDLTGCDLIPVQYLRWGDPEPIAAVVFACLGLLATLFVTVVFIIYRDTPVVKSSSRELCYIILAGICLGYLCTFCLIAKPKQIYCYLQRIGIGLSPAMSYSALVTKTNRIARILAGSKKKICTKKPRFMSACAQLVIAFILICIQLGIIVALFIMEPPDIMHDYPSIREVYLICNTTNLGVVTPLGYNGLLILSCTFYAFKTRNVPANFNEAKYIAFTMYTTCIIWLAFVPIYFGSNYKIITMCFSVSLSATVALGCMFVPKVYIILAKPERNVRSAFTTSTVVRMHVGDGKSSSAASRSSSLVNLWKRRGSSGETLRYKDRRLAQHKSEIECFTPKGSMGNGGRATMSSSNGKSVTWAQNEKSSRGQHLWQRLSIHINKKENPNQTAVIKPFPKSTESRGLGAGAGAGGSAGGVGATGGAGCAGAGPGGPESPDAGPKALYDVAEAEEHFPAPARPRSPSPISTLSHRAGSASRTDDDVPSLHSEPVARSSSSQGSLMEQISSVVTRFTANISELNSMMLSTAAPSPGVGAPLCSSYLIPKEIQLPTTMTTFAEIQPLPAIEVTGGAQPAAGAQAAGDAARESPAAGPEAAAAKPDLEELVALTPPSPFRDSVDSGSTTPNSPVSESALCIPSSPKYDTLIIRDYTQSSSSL

[5] = Solubility of the compound in potassium phosphate buffer after 4 hrs by UPLC analysis; assay type: physicochemical
How it was run: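 DMSO stock of compound (300 μL) was diluted with 2 × 200 μL of 25 mM potassium phosphate buffer. The mixture was shaken on a titer plate shaker for 4 h.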

Liver microsomes [6] = assay: Intrinsic clearance in human liver microsomes; assay type: ADME, Microsome
How it was run: (§3)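 Intrinsic clearance was determined by the Obach method. Liver blood flow was taken as 1.5 L/min for human and 20 mL/min for rat. Human values are expressed in L/min and rat values in mL/min.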

Liver microsomes [7] = assay: Intrinsic clearance in rat liver microsomes; assay type: ADME, Microsome; how it was run: as §3
[8] = Plasma protein binding in human; assay type: ADME, cell-free; settings: read-out: PPB (converted)
[9] = Plasma protein binding in rat; assay type: ADME, cell-free; settings: read-out: PPB (converted)
[10] = Drug uptake in rat brain at 10 mg/kg, po after 1 hr; assay type: ADME, organism-based; set-up: dose 10 mg/kg, route oral; settings: read-out: Drug uptake; how it was run: as §1
[11] = Plasma concentration in rat at 10 mg/kg, po after 1 hr; assay type: ADME, organism-based; set-up: dose 10 mg/kg, route oral; how it was run: as §1

In the case of O=C(C1CCC(F)(F)CC1)N1CC(c2nc(-c3cccc(Cl)c3)no2)C1, the Kp at 1 h [1] was 1.75, the Activity [2] was 3% and the pEC50 [2] was 6.74. The Emax [2] was 75%, the pIC50 [3] was under 5.00 and the Activity [4] was 3.8 µM. For the same compound, the solubility at 4 h [5] was 130 µM (≈ 49.6 µg/mL), the CLH (Liver microsomes [6]) was 0.9 L/min and the CLH (Liver microsomes [7]) was 24 mL/min. It also gave a fraction unbound [8] of 0.013, a fraction unbound [9] of 0.031 and a concentration at 1 h [10] of 280 ng/g. It also gave a concentration at 1 h [11] of 160 ng/mL.

For O=C([C@H]1CC2CCC1C2)N1CC(c2nc(-c3cccc(F)c3)no2)C1 (stereo partly specified), the Kp at 1 h [1] was 2.33, the pEC50 [2] was 7.14 and the Emax [2] was 140%. For the same compound, the solubility at 4 h [5] was 54 µM (≈ 18.4 µg/mL), the CLH (Liver microsomes [6]) was 59 L/min and the CLH (Liver microsomes [7]) was 16 mL/min. For the same compound, the fraction unbound [8] was 0.007, the fraction unbound [9] was 0.008 and the concentration at 1 h [10] was 84 ng/g. For the same compound, the concentration at 1 h [11] was 36 ng/mL.

For CC1CCCCC1C(=O)N1CC(c2nc(-c3cccc(F)c3)no2)C1 (stereo unspecified), the Activity [2] was 48%, the pEC50 [2] was 6.27 and the Emax [2] was 87%. For the same compound, the pIC50 [3] was under 5.00, the solubility at 4 h [5] was 180 µM (≈ 61.8 µg/mL) and the CLH (Liver microsomes [6]) was 1.6 L/min. The CLH (Liver microsomes [7]) was 13 mL/min, the fraction unbound [8] was 0.034 and the fraction unbound [9] was 0.055.

Work on O=C(c1ccc(F)cc1)N1CC(c2nc(-c3cccc(Cl)c3)no2)C1 yielded a pEC50 [2] of under 5.00, an Emax [2] of -12% and a pIC50 [3] of 5.40. The inhibition ([3]; concentration not given here) was 60% and the solubility at 4 h [5] was 47 µM (≈ 16.8 µg/mL).

Work on O=C(C1CCC(C(F)(F)F)CC1)N1CC(c2nc(-c3cccc(Cl)c3)no2)C1 (stereo unspecified) yielded an Activity [2] of 5%, a pEC50 [2] of 6.00 and an Emax [2] of 40%. The pIC50 [3] was under 5.00.
